Source: ChEMBL document CHEMBL1681781, “Structure based design and syntheses of amino-1H-pyrazole amide derivatives as selective Raf kinase inhibitors in melanoma cells” (Bioorg Med Chem, 2011)
Activity calls are given as the source filed them. The calls are words filed in the database; no cut-off is given here.

Experiments:
[1] = (§1) Antiproliferative activity against human A375P cells assessed as growth inhibition after 24 hrs by MTT assay; assay type: functional
Procedure, shortened: (§2)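 A375P cells kept in DMEM with 10% FBS and 1% penicillin/streptomycin at 37 °C under 5% CO2. Cells lifted with 0.05% trypsin–0.02% EDTA, seeded at 5 × 10^3 cells/well and left 24 h before dosing. Test compounds given as a 3-fold serial dilution over 12 points. Viability read by MTT reduction, absorbance at 590 nm.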

[2] = system: HS27; experiment: Antiproliferative activity against human HS27 cells assessed as growth inhibition after 24 hrs by MTT assay; assay type: functional; settings: HS27, 24 h
[3] = molecular target: Serine/threonine-protein kinase mTOR (Homo sapiens, UniProt P42345); experiment: inhibition of mTOR
[4] = system: Serine/threonine-protein kinase B-raf (Homo sapiens), P15056 [V600E]; experiment: Inhibition of B-Raf V600E mutant
Chain of Serine/threonine-protein kinase B-raf (Homo sapiens), P15056 [V600E] (P15056 whole entry V600E): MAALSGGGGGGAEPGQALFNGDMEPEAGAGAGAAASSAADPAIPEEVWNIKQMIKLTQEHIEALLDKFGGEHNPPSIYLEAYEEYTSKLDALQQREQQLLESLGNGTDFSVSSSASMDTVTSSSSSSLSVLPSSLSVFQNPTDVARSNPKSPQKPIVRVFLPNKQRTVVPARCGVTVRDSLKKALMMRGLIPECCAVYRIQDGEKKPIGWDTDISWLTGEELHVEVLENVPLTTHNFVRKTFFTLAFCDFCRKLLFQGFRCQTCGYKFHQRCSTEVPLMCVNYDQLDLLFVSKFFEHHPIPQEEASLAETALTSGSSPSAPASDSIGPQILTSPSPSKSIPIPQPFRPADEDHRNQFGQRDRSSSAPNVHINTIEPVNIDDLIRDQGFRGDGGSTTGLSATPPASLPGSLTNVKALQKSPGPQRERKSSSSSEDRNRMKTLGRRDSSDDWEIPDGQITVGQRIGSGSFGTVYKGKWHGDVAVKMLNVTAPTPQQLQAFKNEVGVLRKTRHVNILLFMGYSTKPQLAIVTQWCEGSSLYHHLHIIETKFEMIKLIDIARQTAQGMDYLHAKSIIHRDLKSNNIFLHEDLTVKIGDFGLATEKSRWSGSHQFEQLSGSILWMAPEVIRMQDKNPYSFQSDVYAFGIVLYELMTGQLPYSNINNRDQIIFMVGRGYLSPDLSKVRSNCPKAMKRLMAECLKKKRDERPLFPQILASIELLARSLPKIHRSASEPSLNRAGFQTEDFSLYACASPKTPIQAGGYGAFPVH

[5] = molecular target: RAF proto-oncogene serine/threonine-protein kinase (Homo sapiens, UniProt P04049); experiment: Inhibition of C-Raf assessed as [33P]gamma-ATP incorporation into substrate after 40 mins by scintillation counting
Chain of RAF proto-oncogene serine/threonine-protein kinase (P04049 whole entry): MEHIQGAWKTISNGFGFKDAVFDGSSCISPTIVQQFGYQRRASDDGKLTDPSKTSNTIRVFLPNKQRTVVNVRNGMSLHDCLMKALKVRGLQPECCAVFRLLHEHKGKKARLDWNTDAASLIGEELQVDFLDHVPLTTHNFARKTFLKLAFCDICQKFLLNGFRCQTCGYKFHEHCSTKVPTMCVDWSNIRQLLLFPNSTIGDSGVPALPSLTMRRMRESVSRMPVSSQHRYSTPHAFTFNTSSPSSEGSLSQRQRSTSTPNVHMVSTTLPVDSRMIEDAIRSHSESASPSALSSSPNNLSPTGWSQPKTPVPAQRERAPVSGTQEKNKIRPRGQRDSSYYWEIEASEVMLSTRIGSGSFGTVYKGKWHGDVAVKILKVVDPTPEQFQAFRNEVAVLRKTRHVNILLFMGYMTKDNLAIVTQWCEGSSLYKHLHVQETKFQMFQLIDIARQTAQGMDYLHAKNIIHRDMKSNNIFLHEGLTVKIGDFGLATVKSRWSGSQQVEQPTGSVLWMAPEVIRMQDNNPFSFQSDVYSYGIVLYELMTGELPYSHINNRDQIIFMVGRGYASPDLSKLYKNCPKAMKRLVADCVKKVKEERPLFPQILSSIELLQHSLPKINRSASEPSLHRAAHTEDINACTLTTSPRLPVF
Procedure, shortened: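 Human C-RAF (5–10 mU) in 25 mM Tris pH 7.5, 0.02 mM EGTA, 10 mM Mg acetate, with 0.66 mg/mL myelin basic protein as substrate and [γ-33P]ATP. Reaction started by adding the Mg-ATP mix and run 40 min at room temperature. Stopped with 3% phosphoric acid, spotted on P30 filtermat, washed in 75 mM phosphoric acid and methanol, then scintillation counted.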

[6] = system: A375P; experiment: as §1; assay type: functional; procedure, shortened: as §2

Row | Structure (SMILES) | GI50 [1] | GI50 [2] | GI50 [6] | also measured
1 | COc1ccc(Cn2ncc(NC(=O)c3ccc(NC(=O)c4cc(-c5ccc(Cl)cc5)on4)cc3C)c2N)cc1 | 24.9 µM | > 30 µM |  | 
2 | COc1ccc(Cn2ncc(NC(=O)c3ccc(NC(=O)Nc4cccc(C(F)(F)F)c4)cc3C)c2N)cc1 | > 30 µM | > 30 µM |  | 
3 | O=c1cc(N2CCOCC2)oc2c(-c3ccccc3)cccc12 [LY-294002] |  |  |  | IC50 [3]: 3.02 µM
4 | COc1ccc(Cn2ncc(NC(=O)c3cc(NC(=O)c4ccc([N+](=O)[O-])c(C(F)(F)F)c4)ccc3C)c2N)cc1 | 27.9 µM | > 30 µM |  | 
5 | COc1ccc(Cn2ncc(NC(=O)c3ccc(NC(=O)Nc4cc(-n5cnc(C)c5)cc(C(F)(F)F)c4)cc3C)c2N)cc1 | 5.71 µM | > 30 µM |  | 
6 | CNC(=O)c1cc(Oc2ccc(NC(=O)Nc3ccc(Cl)c(C(F)(F)F)c3)cc2)ccn1 [SORAFENIB] | 5.58 µM |  |  | 
7 | COc1ccc(Cn2ncc(NC(=O)c3ccc(NC(=O)Nc4ccc(Cl)c(C(F)(F)F)c4)cc3C)c2N)cc1 | 33.2 µM | > 30 µM |  | inhibition [4]: inactive; IC50 [5]: 8320 nM
8 | COc1ccc(Cn2ncc(NC(=O)c3cc(NC(=O)c4ccnc(Cl)c4)ccc3C)c2N)cc1 |  | > 30 µM | inactive | 
9 | O=C1Nc2ccc(I)cc2C1=Cc1cc(Br)c(O)c(Br)c1 |  |  |  | IC50 [4]: 3.86 nM
10 | COc1ccc(Cn2ncc(NC(=O)c3cc(NC(=O)c4cccc(C(F)(F)F)c4)ccc3C)c2N)cc1 | 5.53 µM | > 30 µM |  | inhibition [4]: inactive; IC50 [5]: 22.4 nM
11 | COc1ccc(Cn2ncc(NC(=O)c3cc(NC(=O)c4ncc(-c5ccncc5)s4)ccc3C)c2N)cc1 |  | > 30 µM | inactive | 
12 | COc1ccc(Cn2ncc(NC(=O)c3ccc(NC(=O)Nc4cc(N5CCOCC5)cc(C(F)(F)F)c4)cc3C)c2N)cc1 | 51.5 µM | > 30 µM |  | 
13 | COc1ccc(Cn2ncc(NC(=O)c3cc(NC(=O)Nc4cccc(Cl)c4)ccc3C)c2N)cc1 | 0.21 µM | > 30 µM |  | 
14 | COc1ccc(Cn2ncc(NC(=O)c3cc(NC(=O)Nc4cc(C)no4)ccc3C)c2N)cc1 |  | > 30 µM | inactive | 
15 | COc1ccc(Cn2ncc(NC(=O)c3ccc(NC(=O)c4cnn(-c5ccccc5)c4C(F)(F)F)cc3C)c2N)cc1 |  | > 30 µM | inactive | 
16 | COc1ccc(Cn2ncc(NC(=O)c3ccc(NC(=O)c4cc(C)on4)cc3C)c2N)cc1 |  | > 30 µM | inactive | 
17 | COc1ccc(Cn2ncc(NC(=O)c3cc(NC(=O)c4ccc(-c5cc(C(F)(F)F)ccc5Cl)o4)ccc3C)c2N)cc1 |  | > 30 µM | inactive | 
18 | COc1ccc(Cn2ncc(NC(=O)c3ccc(NC(=O)Nc4ccc(Cl)cc4)cc3C)c2N)cc1 |  | > 30 µM | inactive | 

Row | Structure (SMILES) | GI50 [1] | GI50 [2] | GI50 [6] | also measured
19 | COc1ccc(Cn2ncc(NC(=O)c3ccc(NC(=O)Nc4ccc(Cl)c(Cl)c4)cc3C)c2N)cc1 | 4.12 µM | > 30 µM |  | 
20 | COc1ccc(Cn2ncc(NC(=O)c3cc(NC(=O)Nc4c(Cl)cccc4Cl)ccc3C)c2N)cc1 |  | > 30 µM | inactive | 
21 | Cc1ccc(NC(=O)Nc2ccc(Cl)c(C(F)(F)F)c2)cc1C(=O)Nc1cnn(Cc2ccccc2)c1N | 15.9 µM | > 30 µM |  | 
22 | COc1ccc(Cn2ncc(NC(=O)c3cc(NC(=O)c4cc(-n5cnc(C)c5)cc(C(F)(F)F)c4)ccc3C)c2N)cc1 | 11.3 µM | > 30 µM |  | 
23 | COc1ccc(Cn2ncc(NC(=O)c3cc(NC(=O)c4cnn(-c5ccc(Cl)cc5)c4C(F)(F)F)ccc3C)c2N)cc1 | > 30 µM | > 30 µM |  | 
24 | COc1ccc(Cn2ncc(NC(=O)c3cc(NC(=O)Nc4ccc(Cl)cc4)ccc3C)c2N)cc1 | 8.73 µM | > 30 µM |  | 
25 | COc1ccc(Cn2ncc(NC(=O)c3ccc(NC(=O)c4cnccn4)cc3C)c2N)cc1 |  | > 30 µM | inactive | 
26 | COc1ccc(Cn2ncc(NC(=O)c3ccc(NC(=O)Nc4cccc(Cl)c4)cc3C)c2N)cc1 | 36.5 µM | > 30 µM |  | 
27 | COc1ccc(Cn2ncc(NC(=O)c3cc(NC(=O)Nc4ccc(C(F)(F)F)cc4)ccc3C)c2N)cc1 | > 30 µM | > 30 µM |  | 
28 | COc1ccc(Cn2ncc(NC(=O)c3cc(NC(=O)Nc4ccc(C(F)(F)F)cc4C(F)(F)F)ccc3C)c2N)cc1 |  | > 30 µM | inactive | 
29 | COc1ccc(Cn2ncc(NC(=O)c3cc(NC(=O)c4cc(-c5ccc(Cl)cc5)on4)ccc3C)c2N)cc1 | 1.39 µM | > 30 µM |  | 
30 | COc1ccc(Cn2ncc(NC(=O)c3ccc(NC(=O)c4cc5ccccc5o4)cc3C)c2N)cc1 | > 30 µM | > 30 µM |  | 
31 | COc1ccc(Cn2ncc(NC(=O)c3cc(NC(=O)NC4CCCCC4)ccc3C)c2N)cc1 |  | > 30 µM | inactive | 
32 | COc1ccc(Cn2ncc(NC(=O)c3ccc(NC(=O)Nc4cc(C(F)(F)F)ccc4N4CCOCC4)cc3C)c2N)cc1 | > 100 µM | > 30 µM |  | 
33 | COc1ccc(Cn2ncc(NC(=O)c3cc(NC(=O)Nc4cc(Cl)c(Cl)cc4Cl)ccc3C)c2N)cc1 | 11.4 µM | > 30 µM |  | 
34 | COc1ccc(Cn2ncc(NC(=O)c3ccc(NC(=O)c4cc5ccccc5s4)cc3C)c2N)cc1 | > 30 µM | > 30 µM |  | 
35 | COc1ccc(Cn2ncc(NC(=O)c3ccc(NC(=O)Nc4nccc(C(F)(F)F)n4)cc3C)c2N)cc1 |  | > 30 µM | inactive | 
36 | COc1ccc(Cn2ncc(NC(=O)c3cc(NC(=O)c4cc(N5CCN(C)CC5)cc(C(F)(F)F)c4)ccc3C)c2N)cc1 | 4.51 µM | > 30 µM |  | inhibition [4]: inactive; IC50 [5]: 240 nM
